INS-1E ATP HTS – preserves ATP levels in cytokine-treated INS-1E cells | INS-1E cytokine-induced death, ATP luminescence, 48 h; normalised: neutral wells 0, positive control 100 | protection from cytokine-induced ATP loss, % at 10 µM | 20,000 compounds, 0.1% hits | AID 488910;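 active = mean replicate protection from cytokine-induced ATP loss at least 50% and at least 75% of replicates each reaching 50%; inconclusive = meets only one of the two criteria, mean or replicate share; inactive = fails both the mean and replicate share criteria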
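Assay system – rat INS-1E insulinoma cell line · Quantity – 8000 cells per well · Buffer or medium – RPMI without phenol red, 5% FBS · Schedule – 48 h co-treatment, 10 min post-lysis read · Technique – luminescent ATP assay (CellTiter-Glo)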
T cruzi intra – inhibitors of intracellular Trypanosoma cruzi; intracellular Trypanosoma cruzi in host cells, plate reader; activity score (inhibition), % at 5.01 µM; 22,000 compounds, 4.9% hits; AID 651903; in the data active = activity score above about 55%; inconclusive = no clear call, values can overlap the other calls;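 note: parasites and compound incubated about four days before reading; 0% = median of neutral control wells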
A1 apoptosis 2 – A1 inhibition read as caspase activation; MEF A1-2A-BIM cells, caspase-Glo luminescence, 3 h; percent of clofoctol response, DMSO zero; caspase activation, % (concentration not given with the values); 24,000 tested, under 10 active; in the data active = caspase activation above about 5.9%; inconclusive = no clear call, values can overlap the other calls; inactive = below about 2.2%
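system = A1-2A-BIM-expressing MEF cells | quantity = 2500 MEF cells/well | dosing = 50 nL compound per well, pinned | schedule = overnight cell settling, then 3 h compound exposure, 37 °C | signal = luminescence from DEVD-luciferin Caspase-Glo reagent, 1:1 in 50 mM HEPES, 1 h RT | read-out = Caspase-3/7 activation, seen as rise in luminescence signal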
* = called active by the depositor; ? = inconclusive; / = no result given. The sample as a whole holds a higher share of hits than the screen did.

SMILES	INS-1E ATP HTS	T cruzi intra	A1 apoptosis 2
C[C@H]1CN([C@@H](C)CO)C(=O)Cc2cc(NC(=O)c3ccncc3)ccc2O[C@H]1CN(C)Cc1ccc(C(=O)Nc2ccccc2N)cc1	0.6	34.4	/
O=C(NO)c1ccc(C(=O)N/N=C/c2cccc(B(O)O)c2)cc1	11.8	9.4	-0.8
C[C@@H]1CN([C@@H](C)CO)C(=O)c2cccc(NC(=O)NC3CCCCC3)c2O[C@@H]1CN(C)Cc1ccc(Cl)c(Cl)c1	-18.5	-51.6	-0.6
O=C(N/N=C/c1cc(Br)c(O)c(Br)c1)c1ccccn1	7.2	-13.0	/
O=C(CCCCCC(=O)NN=C1CCCC1)NO	/	/	0.0
O=C(CCCCCCC(=O)NN=C1CCCC1)NO	/	/	0.2
C[C@@H]1CN([C@@H](C)CO)C(=O)Cc2cc(NC(=O)Nc3ccc(F)cc3)ccc2O[C@H]1CN(C)Cc1ccc(Cl)c(Cl)c1	/	/	1.3
COc1ccc(S(=O)(=O)Nc2ccc3c(c2)CC(=O)N([C@@H](C)CO)C[C@H](C)[C@@H](CN(C)Cc2ccc(-c4ccccc4)cc2)O3)cc1	-65.8	73.0*	/
COC(=O)C(CC#Cc1ccc2c(c1)[C@]1(C(=O)N2)[C@H](c2ccc(O)cc2)N2[C@H](c3ccccc3)[C@H](c3ccccc3)OC(=O)[C@H]2[C@@H]1C(N)=O)C(=O)OC	/	/	-1.3
CC(C)(C)OC(=O)N1CCC[C@H]1/C=N/NC(=O)CCCCCCC(=O)Nc1ccccc1O	5.5	-3.5	/
C[C@H](CO)N1C[C@H](C)[C@H](CN(C)C(=O)Nc2ccc(F)cc2)OCCCC[C@H](C)Oc2ccc(NC(=O)Nc3ccc(F)cc3)cc2C1=O	/	/	0.3
O=C(CCCCCCC(=O)N/N=C/c1ccc(OCCO)cc1)NO	115.8*	6.3	/
C[C@@H]1CN([C@@H](C)CO)C(=O)Cc2cc(NS(=O)(=O)c3ccc(F)cc3)ccc2O[C@H]1CN(C)Cc1ccc(C(=O)Nc2ccccc2N)cc1	/	/	0.5
C[C@@H]1CN([C@@H](C)CO)C(=O)c2cccc(NC(=O)c3ccc(-c4nccs4)cc3)c2O[C@@H]1CN(C)Cc1ccc(C(=O)Nc2ccccc2N)cc1	?	74.6*	-0.4
C[C@H]1CN([C@@H](C)CO)C(=O)c2cccc(NC(=O)Nc3ccc(C(F)(F)F)cc3)c2O[C@@H]1CN(C)Cc1ccc(Cl)c(Cl)c1	-26.9	77.4*	-0.2
CC(C)(C)OC(=O)NC1(/C=N/NC(=O)CCCCCCC(=O)NO)CCCC1	/	/	0.5
Cc1noc(C)c1S(=O)(=O)Nc1ccc2c(c1)C(=O)N([C@@H](C)CO)C[C@H](C)[C@@H](CN(C)Cc1ccc(-c3ccccc3)cc1)O2	-18.6	40.9	/
O=C(O)c1cccc(/C=N/NC(=O)c2ccccc2O)c1	-44.6	-7.8	-11.6
O=C(O)CCCCCCC(=O)N/N=C/c1cccc2ccccc12	12.1	-2.9	/
C[C@@H]1CN([C@H](C)CO)C(=O)Cc2cc(NC(=O)Nc3ccccc3)ccc2O[C@H]1CN(C)Cc1ccc(Oc2ccccc2)cc1	-46.4	49.4	/
C[C@H](CO)N1C[C@H](C)[C@H](CN(C)Cc2ccc(-c3ccccc3)cc2)Oc2ccc(NC(=O)C3CCCCC3)cc2CC1=O	-41.1	67.1*	/
COc1ccc(S(=O)(=O)Nc2ccc3c(c2)CC(=O)N([C@H](C)CO)C[C@H](C)[C@@H](CN(C)Cc2ccc(Cl)c(Cl)c2)O3)cc1	/	/	-0.9
C[C@@H]1CN([C@H](C)CO)C(=O)Cc2cc(NS(=O)(=O)c3ccc(F)cc3)ccc2O[C@@H]1CN(C)Cc1ccc(-c2ccccc2)cc1	-25.5	68.0*	/
C[C@@H]1CN([C@@H](C)CO)C(=O)c2cccc(NC(=O)NC3CCCCC3)c2O[C@H]1CN(C)Cc1ccc(Cl)c(Cl)c1	-4.7	62.4*	/
COc1ccc(S(=O)(=O)Nc2ccc3c(c2)CC(=O)N([C@H](C)CO)C[C@H](C)[C@H](CN(C)Cc2ccc(Oc4ccccc4)cc2)O3)cc1	-16.4	22.3	/
SMILES	INS-1E ATP HTS	T cruzi intra	A1 apoptosis 2
O=C(O)CCCCCCC(=O)N/N=C/c1ccc([N+](=O)[O-])s1	-5.6	31.9	-1.8
COC(=O)CCCCCCC(=O)N/N=C/c1coc2ccccc2c1=O	11.3	-4.3	0.5
COC(=O)c1ccc([C@@H]2C=C(C(=O)O)O[C@H](OCCCCO)C2)cc1	/	/	-0.4
C[C@@H]1CN([C@H](C)CO)C(=O)Cc2cc(NC(=O)Nc3ccc(C(F)(F)F)cc3)ccc2O[C@H]1CN(C)Cc1ccc2c(c1)OCO2	0.2	7.9	-1.3
COc1ccc(S(=O)(=O)N(C)C[C@@H]2Oc3c(NC(=O)Nc4ccc(C(F)(F)F)cc4)cccc3C(=O)N([C@@H](C)CO)C[C@H]2C)cc1	-6.9	2.1	-1.6
C[C@H](CO)N1C[C@H](C)[C@@H](CN(C)Cc2ccc(C(F)(F)F)cc2)Oc2ccc(NS(=O)(=O)c3ccc(Cl)cc3)cc2C1=O	-8.5	70.5*	/
C[C@@H]1CN([C@H](C)CO)C(=O)c2cccc(NC(=O)Nc3ccc(C(F)(F)F)cc3)c2O[C@H]1CN(C)Cc1ccc(C(F)(F)F)cc1	9.6	37.4	-0.4
C[C@@H]1CN([C@@H](C)CO)C(=O)c2cccc(NS(=O)(=O)c3ccccc3)c2O[C@@H]1CN(C)Cc1ccc(-c2ccccc2)cc1	-71.6	87.3*	/
CC(/C=C/C(=O)NO)=C\c1cccc(OCc2ccc(-c3ccncc3)cc2)c1	/	/	0.4
Cc1ccc(S(=O)(=O)Nc2ccc3c(c2)C(=O)N([C@@H](C)CO)C[C@H](C)[C@@H](CN(C)S(=O)(=O)c2ccc(Cl)cc2)OCCCC[C@@H](C)O3)cc1	/	/	-1.8
COc1cccc(S(=O)(=O)N(C)C[C@@H]2Oc3ncc(-c4ccccc4)cc3C(=O)N([C@H](C)CO)C[C@@H]2C)c1	0.2	31.5	/
COc1ccc(CN(C)C[C@@H]2Oc3ccc(NS(=O)(=O)c4ccc(Cl)cc4)cc3CC(=O)N([C@@H](C)CO)C[C@H]2C)cc1	/	/	-1.2
C[C@@H]1CN([C@@H](C)CO)C(=O)c2cccc(NC(=O)c3ccncc3)c2O[C@H]1CN(C)CC1CCCCC1	-6.9	76.4*	/
C[C@H](CO)N1C[C@H](C)[C@H](CN(C)S(=O)(=O)c2cccc(F)c2)Oc2ncc(C#Cc3cccc(F)c3)cc2C1=O	/	50.8	/
C[C@@H]1CN([C@H](C)CO)C(=O)Cc2cc(NS(=O)(=O)c3ccc(F)cc3)ccc2O[C@H]1CN(C)Cc1ccc(-c2ccccc2)cc1	-13.2	62.1*	/
C[C@H]1CN([C@@H](C)CO)C(=O)Cc2cc(NS(=O)(=O)c3ccc(F)cc3)ccc2O[C@@H]1CN(C)Cc1ccc(Oc2ccccc2)cc1	-18.7	65.7*	2.3
COc1ccc(S(=O)(=O)N(C)C[C@H]2Oc3ccc(NC(=O)Nc4cccc5ccccc45)cc3C(=O)N([C@@H](C)CO)C[C@@H]2C)cc1	0.6	3.2	/
COc1ccc(O)c(/C=N/NC(=O)CCCCC(=O)NO)c1	-0.2	-7.9	/
C[C@@H]1CN([C@H](C)CO)C(=O)Cc2cc(NC(=O)C3CCCCC3)ccc2O[C@H]1CN(C)Cc1ccc(-c2ccccc2)cc1	-27.4	57.4*	0.5
C[C@@H]1CN([C@@H](C)CO)C(=O)c2cccc(NC(=O)CCCCCC(=O)Nc3ccccc3N)c2O[C@H]1CN(C)Cc1ccc(Cl)c(Cl)c1	6.9	79.6*	/

High-throughput results as filed in PubChem.
